Data set [1] addresses T1, Fatty-acid amide hydrolase 1 (Homo sapiens) (UniProt O00519).
T1 sequence (whole entry): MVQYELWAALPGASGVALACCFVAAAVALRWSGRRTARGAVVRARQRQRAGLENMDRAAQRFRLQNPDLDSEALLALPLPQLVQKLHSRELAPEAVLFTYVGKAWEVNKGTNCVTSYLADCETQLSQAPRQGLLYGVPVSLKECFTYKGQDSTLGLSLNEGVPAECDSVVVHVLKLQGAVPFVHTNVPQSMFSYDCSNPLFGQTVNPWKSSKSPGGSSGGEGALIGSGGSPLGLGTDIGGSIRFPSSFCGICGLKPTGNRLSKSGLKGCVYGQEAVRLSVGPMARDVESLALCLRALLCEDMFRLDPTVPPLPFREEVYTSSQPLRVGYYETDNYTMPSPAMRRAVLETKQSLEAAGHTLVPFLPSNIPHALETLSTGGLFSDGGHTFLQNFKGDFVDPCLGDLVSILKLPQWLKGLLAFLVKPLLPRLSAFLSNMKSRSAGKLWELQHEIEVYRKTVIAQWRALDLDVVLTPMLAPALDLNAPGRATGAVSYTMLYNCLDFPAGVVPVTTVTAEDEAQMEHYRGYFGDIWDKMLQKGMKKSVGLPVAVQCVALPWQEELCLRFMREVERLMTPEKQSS
Briefly: Ratio of Kinact to Ki for human FAAH activity. The method in brief: (§1)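 kinact/Ki determined against human and rat FAAH. Each value is the average of at least two independent determinations.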

Data set [2] has as its target T2, Fatty-acid amide hydrolase 1 (Rattus norvegicus) (UniProt P97612).
T2 sequence (whole entry): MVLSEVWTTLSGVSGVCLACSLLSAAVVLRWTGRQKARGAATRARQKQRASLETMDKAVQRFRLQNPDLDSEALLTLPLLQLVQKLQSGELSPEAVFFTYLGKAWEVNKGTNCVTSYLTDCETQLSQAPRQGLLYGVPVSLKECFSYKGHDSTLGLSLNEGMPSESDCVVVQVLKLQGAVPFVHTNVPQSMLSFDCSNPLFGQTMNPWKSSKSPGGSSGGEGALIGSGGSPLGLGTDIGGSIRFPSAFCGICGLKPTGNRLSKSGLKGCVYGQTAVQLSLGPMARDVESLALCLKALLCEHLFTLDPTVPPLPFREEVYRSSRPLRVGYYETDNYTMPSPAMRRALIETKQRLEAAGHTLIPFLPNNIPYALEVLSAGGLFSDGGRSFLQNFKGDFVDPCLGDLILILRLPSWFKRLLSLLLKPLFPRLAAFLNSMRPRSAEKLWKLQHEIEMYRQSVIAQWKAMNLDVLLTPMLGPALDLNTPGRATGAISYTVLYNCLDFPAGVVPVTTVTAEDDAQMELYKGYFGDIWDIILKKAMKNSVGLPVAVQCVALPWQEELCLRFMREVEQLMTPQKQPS
Briefly: Ratio of Kinact to Ki for rat FAAH activity. In short, it runs like this: as §1

The next data set has as its system Rattus norvegicus. In words: Inhibition of FAAH in rat CFA model at 3 mg/kg, po after 3 hrs. Type of data set: functional. The conditions noted are these: for minimal effective dose: read-out: MED.
Data set [3] deals with T1, Fatty-acid amide hydrolase 1 (Homo sapiens). Briefly: Inhibition of FAAH in human brain membrane using rhodamine-tagged fluorophosphonate probe at 100 uM by competitive activity-based protein profiling method. Type of data set: cell membranes. In short, it runs like this: (§2)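 Competitive activity-based protein profiling against >200 human serine hydrolases, FAAH included. Compound tested at 100 µM in human brain membrane and soluble liver proteomes. Residual hydrolase activity labelled with a rhodamine-tagged fluorophosphonate probe.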

Data set [4] has the same target. Briefly: Inhibition of FAAH in human liver proteomes using rhodamine-tagged fluorophosphonate probe at 100 uM by competitive activity-based protein profiling method. The method in brief:
as §2

Data set [5] has as its target Voltage-gated inwardly rectifying potassium channel KCNH2 (Homo sapiens, UniProt Q12809). In words: Displacement of dofetilide from ERG.
Data set [6] can be described thus: Inhibition of cytochrome P450. The class given is ADME.

Active and inactive are the calls of the source. The rule behind the calls is not given here.

Chain of Voltage-gated inwardly rectifying potassium channel KCNH2 (Q12809 whole entry): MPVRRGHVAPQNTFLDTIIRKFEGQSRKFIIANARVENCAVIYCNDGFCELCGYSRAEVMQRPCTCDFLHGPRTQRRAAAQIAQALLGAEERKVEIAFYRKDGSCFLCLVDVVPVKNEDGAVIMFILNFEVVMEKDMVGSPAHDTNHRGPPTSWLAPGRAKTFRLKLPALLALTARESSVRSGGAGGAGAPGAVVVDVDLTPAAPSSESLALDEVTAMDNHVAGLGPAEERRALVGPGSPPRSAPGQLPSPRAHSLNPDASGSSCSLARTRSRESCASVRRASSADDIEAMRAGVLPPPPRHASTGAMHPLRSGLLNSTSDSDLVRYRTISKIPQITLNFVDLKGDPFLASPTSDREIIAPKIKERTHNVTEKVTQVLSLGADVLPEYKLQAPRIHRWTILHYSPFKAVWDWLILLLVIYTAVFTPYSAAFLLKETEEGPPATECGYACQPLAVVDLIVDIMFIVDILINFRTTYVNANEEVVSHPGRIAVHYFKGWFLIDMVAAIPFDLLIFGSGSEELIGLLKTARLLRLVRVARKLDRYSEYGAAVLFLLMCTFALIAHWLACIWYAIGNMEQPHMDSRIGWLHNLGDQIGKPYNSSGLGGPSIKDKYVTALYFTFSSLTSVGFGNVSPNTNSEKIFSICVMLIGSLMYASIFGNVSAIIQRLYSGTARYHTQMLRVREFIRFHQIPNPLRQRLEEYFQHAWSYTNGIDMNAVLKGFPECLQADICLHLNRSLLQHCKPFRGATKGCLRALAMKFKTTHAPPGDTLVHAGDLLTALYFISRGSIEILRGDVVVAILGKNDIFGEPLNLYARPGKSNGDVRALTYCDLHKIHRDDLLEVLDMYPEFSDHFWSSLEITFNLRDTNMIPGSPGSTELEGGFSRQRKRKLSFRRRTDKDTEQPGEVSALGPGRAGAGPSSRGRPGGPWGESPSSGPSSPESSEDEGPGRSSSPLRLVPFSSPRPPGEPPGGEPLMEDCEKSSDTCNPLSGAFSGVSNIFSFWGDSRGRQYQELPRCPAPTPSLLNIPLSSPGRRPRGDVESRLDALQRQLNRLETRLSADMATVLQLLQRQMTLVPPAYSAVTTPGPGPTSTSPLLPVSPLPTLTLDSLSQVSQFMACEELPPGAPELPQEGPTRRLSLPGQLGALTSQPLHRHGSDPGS

In the case of `Cn1nnnc1NC(=O)N1CCC2(CC1)CC(c1cccc(OC(F)(F)F)c1)C2`, the Ratio in data set [1] came to 13200 M⁻¹ s⁻¹; in data set [2] it was 4570 M⁻¹ s⁻¹. Further, the “activity call (active/not active)” value in the data set on Rattus norvegicus is “Active”. Further, in the data set with Rattus norvegicus, the minimal effective dose was determined as 0.1 mg/kg. Moreover, the inhibition result in data set [3] and in data set [4] was “Active” in each case. Also, the “inhibition (INH)” value in data set [5] and in data set [6] was “Not Active” each time.
As for `Cn1ncnc1NC(=O)N1CCC2(CC1)CC(c1cccc(OC(F)(F)F)c1)C2`, the Ratio in data set [1] is less than 10 M⁻¹ s⁻¹.
On to `Cc1noc(NC(=O)N2CCC3(CC2)CC(c2cccc(C#N)c2)CO3)c1C` (racemic), for which the figures for the Ratio in data set [1] and in data set [2] were 243 M⁻¹ s⁻¹ and 999 M⁻¹ s⁻¹, respectively.
The corresponding values for `Cc1noc(NC(=O)N2CCC3(CC2)CC(c2ccc(OC(F)(F)F)cc2)C3)c1C` are 353 M⁻¹ s⁻¹ and 229 M⁻¹ s⁻¹.
For `Cn1nnnc1NC(=O)N1CCC2(CC1)CC(c1cccc(C(F)(F)F)c1)CO2` (stereo in doubt; form 1) [listing 1 of 2 here], the values for the Ratio in data set [1] and in data set [2] were 4600 M⁻¹ s⁻¹ and 2160 M⁻¹ s⁻¹, respectively. Further, the “activity call (active/not active)” value in the data set with Rattus norvegicus was “Active”. Further, the inhibition entry in data set [3] and in data set [4] was “Active” throughout.
Take `Cc1noc(NC(=O)N2CCC3(CC2)CC(c2ccc(F)c(Cl)c2)CO3)c1C` (racemic): the Ratio in data set [1] came out at 1580 M⁻¹ s⁻¹; in data set [2], 3950 M⁻¹ s⁻¹.
For `Cc1noc(NC(=O)N2CCC3(CC2)CC(c2ccc(Cl)cc2)C3)c1C`, in that order: 2030 M⁻¹ s⁻¹ and 2070 M⁻¹ s⁻¹.
In the case of `Cn1nnnc1NC(=O)N1CCC2(CC1)CC(c1cccc(C(F)(F)F)c1)CO2` (stereo in doubt; form 2), the Ratio in data set [1] worked out at 3760 M⁻¹ s⁻¹; in data set [2], 2110 M⁻¹ s⁻¹.
In the case of `Cc1cccc(C2CC3(CCN(C(=O)Nc4onc(C)c4C)CC3)C2)c1`, the Ratio in data set [1] came to 2870 M⁻¹ s⁻¹; in data set [2], 1620 M⁻¹ s⁻¹.
For `Cc1noc(NC(=O)N2CCC3(CC2)CC(c2cccc(C(F)(F)F)c2)CO3)c1C` (racemic), in that order: 1330 M⁻¹ s⁻¹ and 2680 M⁻¹ s⁻¹.
Consider `Cc1noc(NC(=O)N2CCC3(CC2)CC(c2cccc(Cl)c2)CO3)c1C` (racemic), for which the Ratio in data set [1] was 2040 M⁻¹ s⁻¹; in data set [2], 2670 M⁻¹ s⁻¹.
The corresponding values for `Cc1noc(NC(=O)N2CCC3(CC2)CC(c2ccc(C#N)cc2)CO3)c1C` (racemic) are 43.2 M⁻¹ s⁻¹ and 26.1 M⁻¹ s⁻¹.
For `Cn1nnnc1NC(=O)N1CCC2(CC1)CC(c1cccc(Cl)c1)CO2` (stereo unspecified), in that order: 5600 M⁻¹ s⁻¹ and 1970 M⁻¹ s⁻¹.
The corresponding values for `Cc1noc(NC(=O)N2CCC3(CC2)CC(c2ccc(OC(F)(F)F)cc2)CO3)c1C` (racemic) are 162 M⁻¹ s⁻¹ and 461 M⁻¹ s⁻¹.
With `Cc1noc(NC(=O)N2CCC3(CC2)CC(c2cccc(Cl)c2)CO3)c1C` (stereo in doubt; form 2), the values for the Ratio in data set [1] and in data set [2] were 2590 M⁻¹ s⁻¹ and 3830 M⁻¹ s⁻¹, respectively.
The corresponding values for `Cc1noc(NC(=O)N2CCC3(CC2)CC(c2ccccc2OC(F)(F)F)C3)c1C` are 839 M⁻¹ s⁻¹ and 564 M⁻¹ s⁻¹.
In the case of `Cc1cc(NC(=O)N2CCC3(CC2)CC(c2cccc(OC(F)(F)F)c2)C3)on1`, the Ratio in data set [1] was determined as 113 M⁻¹ s⁻¹.
As to `Cn1nnnc1NC(=O)N1CCC2(CC1)CC(c1ccc(F)c(Cl)c1)C2`, the Ratio in data set [1] is 16300 M⁻¹ s⁻¹; in data set [2], 5940 M⁻¹ s⁻¹.
On to `Cc1noc(NC(=O)N2CCC3(CC2)CC(c2ccc(Cl)c(Cl)c2)CO3)c1C` (racemic), for which the values for the Ratio in data set [1] and in data set [2] were 2430 M⁻¹ s⁻¹ and 4360 M⁻¹ s⁻¹, respectively.
With `CCc1cccc(C2CC3(CCN(C(=O)Nc4onc(C)c4C)CC3)C2)c1`, the Ratio in data set [1] was determined as 5670 M⁻¹ s⁻¹; in data set [2], 1340 M⁻¹ s⁻¹. Moreover, the “activity call (active/not active)” value in the data set on Rattus norvegicus was “inactive”. In addition, the inhibition result in data set [3] and in data set [4] was “Active” in each case. Also, the “inhibition (INH)” value in data set [5] and in data set [6] was “Not Active” each time.
Take `Cc1noc(NC(=O)N2CCC3(CC2)CC(c2cccc(Cl)c2)C3)c1C`: the Ratio stood at 3940 M⁻¹ s⁻¹ in data set [1] and 3560 M⁻¹ s⁻¹ in data set [2]. Besides, the “activity call (active/not active)” value in the data set with Rattus norvegicus was “Active”. In addition, the minimal effective dose with Rattus norvegicus is 1 mg/kg. Also, the inhibition entry in data set [3] and in data set [4] was “Active” throughout. Besides, the “inhibition (INH)” value in data set [5] and in data set [6] was “Not Active” in each case.
Consider `COc1ccc(C2CC3(CCN(C(=O)Nc4onc(C)c4C)CC3)C2)cc1`, for which the values for the Ratio in data set [1] and in data set [2] were 1760 M⁻¹ s⁻¹ and 585 M⁻¹ s⁻¹, respectively.
For `Cc1noc(NC(=O)N2CCC3(CC2)CC(c2ccccc2)CO3)c1C` (racemic), in that order: 461 M⁻¹ s⁻¹ and 315 M⁻¹ s⁻¹.
`Cc1noc(NC(=O)N2CCC3(CC2)CC(c2ccc(C(F)(F)F)cc2)C3)c1C`: the Ratio was determined as 245 M⁻¹ s⁻¹ in data set [1] and 348 M⁻¹ s⁻¹ in data set [2].
On to `Cc1noc(NC(=O)N2CCC3(CC2)CC(c2cccc(Cl)c2)CO3)c1C` (stereo in doubt; form 1), for which the Ratio in data set [1] is 2390 M⁻¹ s⁻¹; in data set [2], 1560 M⁻¹ s⁻¹.
For `Cc1noc(NC(=O)N2CCC3(CC2)CC(c2cccc(OC(F)(F)F)c2)C3)c1C`, the Ratio in data set [1] came to 2830 M⁻¹ s⁻¹; in data set [2], 3860 M⁻¹ s⁻¹. Moreover, in the data set on Rattus norvegicus, the “activity call (active/not active)” value was “Active”. Also, in the data set on Rattus norvegicus, the minimal effective dose worked out at 1 mg/kg. Moreover, the inhibition entry in data set [3] and in data set [4] was “Active” each time. Further, the “inhibition (INH)” value in data set [5] and in data set [6] was “Not Active” in each case.
Take `Cc1noc(NC(=O)N2CCC3(CC2)CC(c2cccc(Oc4ccc(C(F)(F)F)cn4)c2)C3)c1C`: in data set [2], the Ratio amounted to 9460 M⁻¹ s⁻¹.
With `Cc1noc(NC(=O)N2CCC3(CC2)CC(c2cccc(C(F)(F)F)c2)C3)c1C`, the Ratio in data set [1] worked out at 3060 M⁻¹ s⁻¹; in data set [2], 3690 M⁻¹ s⁻¹.
Turning to `Cc1noc(NC(=O)N2CCC3(CC2)CC(c2cccc(OC(F)(F)F)c2)CO3)c1C` (racemic), the Ratio in data set [1] is 1800 M⁻¹ s⁻¹; in data set [2], 3110 M⁻¹ s⁻¹.
As to `Cn1nnnc1NC(=O)N1CCC2(CC1)CC(c1cccc(C(F)(F)F)c1)CO2` (stereo in doubt; form 1) [listing 2 of 2 here], the minimal effective dose in the data set with Rattus norvegicus was determined as 1 mg/kg. Also, the “inhibition (INH)” value in data set [5] and in data set [6] was “Not Active” in each case.
On to `Cc1noc(NC(=O)N2CCC3(CC2)CC(c2ccccc2)C3)c1C`, for which the Ratio is 2080 M⁻¹ s⁻¹ in data set [1] and 679 M⁻¹ s⁻¹ in data set [2].
For `COc1cccc(C2CC3(CCN(C(=O)Nc4onc(C)c4C)CC3)C2)c1`, in that order: 2190 M⁻¹ s⁻¹ and 741 M⁻¹ s⁻¹.
As to `Cc1noc(NC(=O)N2CCC3(CC2)CC(c2ccc(Cl)c(Cl)c2)C3)c1C`, the Ratio is 4550 M⁻¹ s⁻¹ in data set [1] and 3470 M⁻¹ s⁻¹ in data set [2].
For `Cc1nnc(NC(=O)N2CCC3(CC2)CC(c2cccc(OC(F)(F)F)c2)C3)o1`, in that order: 1530 M⁻¹ s⁻¹ and 2460 M⁻¹ s⁻¹.
For `Cc1onc(NC(=O)N2CCC3(CC2)CC(c2cccc(OC(F)(F)F)c2)C3)c1C`, in that order: 64 M⁻¹ s⁻¹ and 34.2 M⁻¹ s⁻¹.
For the compound `Cc1noc(NC(=O)N2CCC3(CC2)CC(c2ccccc2C(F)(F)F)C3)c1C`, the Ratio in data set [1] came to 1140 M⁻¹ s⁻¹.
`Cn1nnc(NC(=O)N2CCC3(CC2)CC(c2cccc(OC(F)(F)F)c2)C3)n1`: the Ratio in data set [1] worked out at 165 M⁻¹ s⁻¹; in data set [2], 152 M⁻¹ s⁻¹.
`CCc1c(C)noc1NC(=O)N1CCC2(CC1)CC(c1cccc(OC(F)(F)F)c1)C2`: in data set [1], the Ratio worked out at 338 M⁻¹ s⁻¹.
On to `Cc1noc(NC(=O)N2CCC3(CC2)CC(c2ccc(C(F)(F)F)cc2)CO3)c1C` (racemic), for which the values for the Ratio in data set [1] and in data set [2] were 481 M⁻¹ s⁻¹ and 714 M⁻¹ s⁻¹, respectively.
The corresponding values for `CCc1noc(NC(=O)N2CCC3(CC2)CC(c2cccc(OC(F)(F)F)c2)C3)c1C` are 1650 M⁻¹ s⁻¹ and 1660 M⁻¹ s⁻¹.
For `CCn1nnnc1NC(=O)N1CCC2(CC1)CC(c1cccc(OC(F)(F)F)c1)C2`, in that order: 6940 M⁻¹ s⁻¹ and 3420 M⁻¹ s⁻¹.
Take `COc1ccccc1C1CC2(CCN(C(=O)Nc3onc(C)c3C)CC2)C1`: the Ratio in data set [1] worked out at 2640 M⁻¹ s⁻¹; in data set [2], 265 M⁻¹ s⁻¹.

The values above are taken from ChEMBL document CHEMBL1914324, “Discovery of novel spirocyclic inhibitors of fatty acid amide hydrolase (FAAH). Part 2. Discovery of 7-azaspiro[3.5]nonane urea PF-04862853, an orally efficacious inhibitor of fatty acid amide hydrolase (FAAH) for pain” (Bioorg Med Chem Lett, 2011).
